Measurements taken from ChEMBL document CHEMBL2062453, “Lead optimization through VLAK protocol: new annelated pyrrolo-pyrimidine derivatives as antitumor agents” (2012).

Experiments:
Type in all cases: functional
HL-60(TB) = test: Cytotoxicity against human HL-60(TB) cells after 48 hrs by SRB assay; settings: HL-60, 48 h
Procedure, shortened: (§1)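 NCI 60-line five-dose screen. Cells are grown in RPMI 1640 with 5% FBS and 2 mM glutamine, plated at 5000–40,000 cells/well, and preincubated 24 h at 37 °C in 5% CO2. Compound is dissolved in DMSO and given at five concentrations (10-fold or ½-log dilutions) for 48 h. Cells are TCA-fixed (HL-60(TB), suspension: 16% final; HOP92, adherent: 10% final), SRB-stained and read at 515 nm. GI50 comes from [(Ti−Tz)/(C−Tz)]×100 = 50.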

MOLT-4 = test: Cytotoxicity against human MOLT4 cells after 48 hrs by SRB assay; settings: MOLT-4, 48 h
Procedure, shortened: (§2)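 Five-dose screen, 10-fold or ½-log dilutions, compound stock in DMSO. Cells were in RPMI 1640 with 5% FBS and 2 mM glutamine at 5000–40,000 cells/well, preincubated 24 h, 37 °C, 5% CO₂, with a time-zero plate TCA-fixed. After 48 h drug exposure, cells were TCA-fixed and stained with 0.4% SRB, read at 515 nm. GI50, TGI and LC50 were derived from time-zero, control and test absorbances.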

RPMI-8226 = test: Cytotoxicity against human RPMI8226 cells after 48 hrs by SRB assay; settings: RPMI-8226, 48 h; procedure, shortened: as §2
SR = test: Cytotoxicity against human SR cells after 48 hrs by SRB assay
Procedure, shortened: (§3)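 NCI 60-panel five-dose screen. Cells in RPMI 1640 with 5% FBS and 2 mM glutamine, plated at 5000–40,000 cells/well and preincubated 24 h at 37 °C under 5% CO2. Five 10-fold or half-log dilutions were added from a DMSO stock for 48 h. Cells were TCA-fixed (SR settled cells: 16% final), SRB-stained and read at 515 nm. GI50 was taken where (Ti−Tz)/(C−Tz)×100 = 50.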

EKVX = test: Cytotoxicity against human EKVX cells after 48 hrs by SRB assay
Procedure, shortened: (§4)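 NCI 60-cell five-dose screen. Cells grown in RPMI 1640 with 5% FBS and 2 mM glutamine, plated at 5000–40,000 cells/well, and preincubated 24 h at 37 °C in 5% CO2. Time-zero plates fixed with TCA. Five serial dilutions of DMSO stock added, then 48 h exposure. TCA fixation, 0.4% SRB staining, absorbance read at 515 nm. GI50 from [(Ti−Tz)/(C−Tz)]×100 = 50.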

HOP-92 = test: Cytotoxicity against human HOP92 cells after 48 hrs by SRB assay; settings: HOP-92, 48 h; procedure, shortened: as §1
NCI-H226 = test: Cytotoxicity against human NCI-H226 cells after 48 hrs by SRB assay; settings: NCI-H226, 48 h; procedure, shortened: as §2
NCI-H23 = test: Cytotoxicity against human NCI-H23 cells after 48 hrs by SRB assay; settings: NCI-H23, 48 h; procedure, shortened: as §2
COLO 205 = test: Cytotoxicity against human COLO205 cells after 48 hrs by SRB assay; settings: COLO 205, 48 h; procedure, shortened: as §4
HCC 2998 = test: Cytotoxicity against human HCC2998 cells after 48 hrs by SRB assay; settings: HCC 2998, 48 h; procedure, shortened: as §4
HCT-15 = test: Cytotoxicity against human HCT15 cells after 48 hrs by SRB assay; settings: HCT-15, 48 h; procedure, shortened: as §4
SF-539 = test: Cytotoxicity against human SF539 cells after 48 hrs by SRB assay; settings: SF-539, 48 h; procedure, shortened: as §2
LOX IMVI = test: Cytotoxicity against human LOXIMVI cells after 48 hrs by SRB assay; procedure, shortened: as §4
Malme-3M = test: Cytotoxicity against human MALME-3M cells after 48 hrs by SRB assay; procedure, shortened: as §4
MDA-MB-435 = test: Cytotoxicity against human MDA-MB-435 cells after 48 hrs by SRB assay; settings: MDA-MB-435, 48 h; procedure, shortened: as §4
SK-MEL-2 = test: Cytotoxicity against human SK-MEL-2 cells after 48 hrs by SRB assay; settings: SK-MEL-2, 48 h; procedure, shortened: as §2
SK-MEL-28 = test: Cytotoxicity against human SK-MEL-28 cells after 48 hrs by SRB assay; settings: SK-MEL-28, 48 h; procedure, shortened: as §2
OVCAR-3 = test: Cytotoxicity against human OVCAR3 cells after 48 hrs by SRB assay; settings: OVCAR-3, 48 h; procedure, shortened: as §2
OVCAR-4 = test: Cytotoxicity against human OVCAR4 cells after 48 hrs by SRB assay; settings: OVCAR-4, 48 h; procedure, shortened: as §2
NCI/ADR-RES = test: Cytotoxicity against human NCI/ADR-RES cells after 48 hrs by SRB assay; procedure, shortened: as §2
A498 = test: Cytotoxicity against human A498 cells after 48 hrs by SRB assay; settings: A498, 48 h; procedure, shortened: as §4
UO-31 = test: Cytotoxicity against human UO31 cells after 48 hrs by SRB assay; settings: UO-31, 48 h; procedure, shortened: as §3
MDA-MB-231 = test: Cytotoxicity against human MDA-MB-231 cells after 48 hrs by SRB assay; settings: MDA-MB-231, 48 h; procedure, shortened: as §4
Hs-578T = test: Cytotoxicity against human Hs578T cells after 48 hrs by SRB assay; procedure, shortened: as §4
BT-549 = test: Cytotoxicity against human BT549 cells after 48 hrs by SRB assay; settings: BT-549, 48 h; procedure, shortened: as §4
[1] = read-out: pLC50 (the source's name) (converted)

CSC1=Nc2c(c(C)c(-c3ccccc3)n2CCCCl)C2=NC(=O)CN12
GI50 (HL-60(TB)): 3.39 µM
CC50 (HL-60(TB); [1]): > 100 µM
TGI (HL-60(TB); read-out: pTGI (converted)): > 100 µM
GI50 (MOLT-4): 3.89 µM
LC50 (MOLT-4): > 100 µM
TGI (MOLT-4; read-out: pTGI (converted)): > 100 µM
GI50 (RPMI-8226): 3.72 µM
LC50 (RPMI-8226): > 100 µM
TGI (RPMI-8226; read-out: pTGI (converted)): 66.1 µM
GI50 (SR): 3.47 µM
CC50 (SR; [1]): > 100 µM
TGI (SR; read-out: pTGI): > 100 µM
GI50 (EKVX): 6.92 µM
LC50 (EKVX): > 100 µM
TGI (EKVX; read-out: pTGI (converted)): 30.9 µM
GI50 (HOP-92): 11.5 µM
LC50 (HOP-92): > 100 µM
TGI (HOP-92; read-out: pTGI (converted)): 37.2 µM
GI50 (NCI-H226): 11 µM
LC50 (NCI-H226): 81.3 µM
TGI (NCI-H226; read-out: pTGI (converted)): 29.5 µM
GI50 (NCI-H23): 8.32 µM
LC50 (NCI-H23): > 100 µM
TGI (NCI-H23; read-out: pTGI (converted)): 46.8 µM
GI50 (COLO 205): 4.17 µM
LC50 (COLO 205): 47.9 µM
TGI (COLO 205; read-out: pTGI (converted)): 15.1 µM
GI50 (HCC 2998): 4.57 µM
LC50 (HCC 2998): 64.6 µM
TGI (HCC 2998; read-out: pTGI (converted)): 19.5 µM
GI50 (HCT-15): 4.07 µM
LC50 (HCT-15): > 100 µM
TGI (HCT-15; read-out: pTGI (converted)): 21.4 µM
GI50 (SF-539): 3.39 µM
LC50 (SF-539): 39.8 µM
TGI (SF-539; read-out: pTGI (converted)): 14.1 µM
GI50 (LOX IMVI): 4.17 µM
LC50 (LOX IMVI): 50.1 µM
TGI (LOX IMVI; read-out: pTGI (converted)): 17.4 µM
GI50 (Malme-3M): 8.32 µM
LC50 (Malme-3M): 58.9 µM
TGI (Malme-3M; read-out: pTGI (converted)): 23.4 µM
GI50 (MDA-MB-435): 2.04 µM
LC50 (MDA-MB-435): 17.4 µM
TGI (MDA-MB-435; read-out: pTGI (converted)): 4.68 µM
GI50 (SK-MEL-2): 10.5 µM
LC50 (SK-MEL-2): 74.1 µM
TGI (SK-MEL-2; read-out: pTGI (converted)): 27.5 µM
GI50 (SK-MEL-28): 10.2 µM
LC50 (SK-MEL-28): 63.1 µM
TGI (SK-MEL-28; read-out: pTGI (converted)): 25.1 µM
GI50 (OVCAR-3): 8.32 µM
LC50 (OVCAR-3): > 100 µM
TGI (OVCAR-3; read-out: pTGI (converted)): 36.3 µM
GI50 (OVCAR-4): 6.76 µM
LC50 (OVCAR-4): > 100 µM
TGI (OVCAR-4; read-out: pTGI (converted)): 44.7 µM
GI50 (NCI/ADR-RES): 4.27 µM
LC50 (NCI/ADR-RES): > 100 µM
TGI (NCI/ADR-RES; read-out: pTGI (converted)): > 100 µM
GI50 (A498): 3.89 µM
LC50 (A498): 53.7 µM
TGI (A498; read-out: pTGI (converted)): 15.1 µM
GI50 (UO-31): 10.5 µM
LC50 (UO-31): 77.6 µM
TGI (UO-31; read-out: pTGI (converted)): 28.8 µM
GI50 (MDA-MB-231): 5.62 µM
LC50 (MDA-MB-231): 77.6 µM
TGI (MDA-MB-231; read-out: pTGI (converted)): 24 µM
GI50 (Hs-578T): 6.31 µM
LC50 (Hs-578T): > 100 µM
TGI (Hs-578T; read-out: pTGI (converted)): 34.7 µM
GI50 (BT-549): 4.9 µM
LC50 (BT-549): > 100 µM
TGI (BT-549; read-out: pTGI (converted)): 35.5 µM
